# Assay results published in ChEMBL document CHEMBL4819057, “Discovery of antiproliferative and anti-FAK inhibitory activity of 1,2,4-triazole derivatives containing acetamido carboxylic acid skeleton” (Bioorg Med Chem Lett, 2021).
# Active and inactive are the calls of the source. The rule behind the calls is not given here.
# Columns and labels:
# HepG2 [1] = assay: Antiproliferative activity against human HepG2 cells assessed as growth inhibition; type: functional, cell-based
# Hep 3B2 = assay: Antiproliferative activity against human Hep3B cells assessed as growth inhibition; type: functional, cell-based
# [2] = molecular target: RAC-alpha serine/threonine-protein kinase (Homo sapiens) (UniProt P31749); assay: Inhibition of Akt in human HepG2 cells assessed as reduction in Akt phosphorylation by Westernblot analysis; type: cell-based
# Sequence of RAC-alpha serine/threonine-protein kinase (Homo sapiens) (P31749 whole entry): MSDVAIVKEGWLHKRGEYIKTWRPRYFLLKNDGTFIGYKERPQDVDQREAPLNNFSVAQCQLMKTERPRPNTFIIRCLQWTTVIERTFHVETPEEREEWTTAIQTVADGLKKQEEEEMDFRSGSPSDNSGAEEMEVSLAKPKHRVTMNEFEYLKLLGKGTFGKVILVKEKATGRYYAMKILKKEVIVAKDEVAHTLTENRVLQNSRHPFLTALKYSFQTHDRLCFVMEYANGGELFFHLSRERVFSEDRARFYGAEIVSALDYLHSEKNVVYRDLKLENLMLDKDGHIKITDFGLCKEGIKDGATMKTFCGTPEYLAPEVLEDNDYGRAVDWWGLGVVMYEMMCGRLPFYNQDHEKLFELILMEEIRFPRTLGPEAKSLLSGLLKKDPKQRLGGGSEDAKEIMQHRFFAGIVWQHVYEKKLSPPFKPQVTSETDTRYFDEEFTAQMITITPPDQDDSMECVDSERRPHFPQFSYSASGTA
# Summary of the method: (§1)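 HepG2 cells treated, with DMSO as negative control (4 μM stated for p-FAK). Western blot for phospho-FAK, -PI3K, -Akt, -JNK and -STAT3 with GAPDH as loading control. Each phospho band is quantified by densitometry relative to its total protein. Means ± SEM of three experiments, with significance vs DMSO.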
# Focal adhesion kinase 1 [3] = molecular target: T1, Focal adhesion kinase 1 (Homo sapiens, UniProt Q05397); assay: Inhibition of human FAK phosphorylation in human HepG2 cells at 4 uM by Western blot analysis; type: cell-based; summary of the method: as §1
# Target sequence in this assay (Q05397 2-1052 limits assumed): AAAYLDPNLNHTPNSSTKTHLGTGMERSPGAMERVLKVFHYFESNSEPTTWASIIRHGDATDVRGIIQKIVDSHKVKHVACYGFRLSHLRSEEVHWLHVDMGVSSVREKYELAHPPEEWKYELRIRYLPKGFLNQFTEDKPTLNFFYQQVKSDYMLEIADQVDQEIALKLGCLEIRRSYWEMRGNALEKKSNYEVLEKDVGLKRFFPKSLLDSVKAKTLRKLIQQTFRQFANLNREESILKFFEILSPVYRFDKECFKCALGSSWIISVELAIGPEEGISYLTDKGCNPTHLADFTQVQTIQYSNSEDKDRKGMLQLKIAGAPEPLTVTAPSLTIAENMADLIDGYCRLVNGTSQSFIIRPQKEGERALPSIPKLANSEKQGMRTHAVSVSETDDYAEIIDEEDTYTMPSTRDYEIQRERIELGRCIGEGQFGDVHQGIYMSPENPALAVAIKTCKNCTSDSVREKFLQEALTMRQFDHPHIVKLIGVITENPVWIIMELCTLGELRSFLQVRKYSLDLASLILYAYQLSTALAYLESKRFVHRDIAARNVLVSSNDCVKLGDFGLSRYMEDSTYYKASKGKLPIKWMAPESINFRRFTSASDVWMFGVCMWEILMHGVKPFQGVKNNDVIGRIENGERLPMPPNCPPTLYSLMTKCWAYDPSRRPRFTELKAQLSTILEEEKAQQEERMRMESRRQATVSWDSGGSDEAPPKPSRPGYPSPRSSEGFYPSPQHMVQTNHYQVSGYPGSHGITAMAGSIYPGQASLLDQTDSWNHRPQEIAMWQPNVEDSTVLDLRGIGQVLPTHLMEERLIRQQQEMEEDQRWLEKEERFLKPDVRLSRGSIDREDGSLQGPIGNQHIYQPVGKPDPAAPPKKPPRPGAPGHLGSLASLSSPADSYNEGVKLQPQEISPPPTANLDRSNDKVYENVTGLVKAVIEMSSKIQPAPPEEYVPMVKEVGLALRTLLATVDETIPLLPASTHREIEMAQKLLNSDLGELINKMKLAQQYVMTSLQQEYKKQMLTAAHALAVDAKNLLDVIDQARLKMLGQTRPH
# [4] = molecular target: Signal transducer and activator of transcription 3 (Homo sapiens) (UniProt P40763); assay: Inhibition of STAT3 in human HepG2 cells assessed as reduction in STAT3 phosphorylation by Westernblot analysis; type: cell-based; summary of the method: as §1
# Sequence of Signal transducer and activator of transcription 3 (Homo sapiens) (P40763 whole entry): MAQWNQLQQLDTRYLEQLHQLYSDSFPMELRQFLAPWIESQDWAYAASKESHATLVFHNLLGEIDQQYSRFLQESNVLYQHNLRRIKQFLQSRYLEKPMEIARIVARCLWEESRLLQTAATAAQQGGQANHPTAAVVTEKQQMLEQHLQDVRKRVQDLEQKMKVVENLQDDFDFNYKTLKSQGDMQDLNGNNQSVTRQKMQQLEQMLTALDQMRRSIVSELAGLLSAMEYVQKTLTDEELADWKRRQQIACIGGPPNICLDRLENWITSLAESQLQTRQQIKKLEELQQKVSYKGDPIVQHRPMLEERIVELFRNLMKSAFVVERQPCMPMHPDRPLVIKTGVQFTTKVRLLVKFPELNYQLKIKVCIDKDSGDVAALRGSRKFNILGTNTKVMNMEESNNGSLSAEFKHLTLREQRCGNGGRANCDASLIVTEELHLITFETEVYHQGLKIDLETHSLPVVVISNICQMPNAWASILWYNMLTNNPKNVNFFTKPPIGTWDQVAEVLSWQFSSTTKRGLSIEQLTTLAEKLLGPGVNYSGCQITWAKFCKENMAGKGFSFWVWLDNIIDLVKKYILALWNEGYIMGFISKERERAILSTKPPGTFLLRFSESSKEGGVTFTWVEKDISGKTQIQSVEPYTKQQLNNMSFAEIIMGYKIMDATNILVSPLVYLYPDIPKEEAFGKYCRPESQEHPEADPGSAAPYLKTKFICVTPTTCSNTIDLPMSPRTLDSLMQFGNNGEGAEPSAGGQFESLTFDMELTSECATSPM
# HepG2 [5] = assay: Inhibition of PI3K in human HepG2 cells assessed as reduction in PI3K phosphorylation by Westernblot analysis; type: cell-based; summary of the method: as §1
# Focal adhesion kinase 1 [6] = molecular target: T1, Focal adhesion kinase 1; assay: Inhibition of FAK (unknown origin)
# Target sequence in this assay (Q05397 whole entry): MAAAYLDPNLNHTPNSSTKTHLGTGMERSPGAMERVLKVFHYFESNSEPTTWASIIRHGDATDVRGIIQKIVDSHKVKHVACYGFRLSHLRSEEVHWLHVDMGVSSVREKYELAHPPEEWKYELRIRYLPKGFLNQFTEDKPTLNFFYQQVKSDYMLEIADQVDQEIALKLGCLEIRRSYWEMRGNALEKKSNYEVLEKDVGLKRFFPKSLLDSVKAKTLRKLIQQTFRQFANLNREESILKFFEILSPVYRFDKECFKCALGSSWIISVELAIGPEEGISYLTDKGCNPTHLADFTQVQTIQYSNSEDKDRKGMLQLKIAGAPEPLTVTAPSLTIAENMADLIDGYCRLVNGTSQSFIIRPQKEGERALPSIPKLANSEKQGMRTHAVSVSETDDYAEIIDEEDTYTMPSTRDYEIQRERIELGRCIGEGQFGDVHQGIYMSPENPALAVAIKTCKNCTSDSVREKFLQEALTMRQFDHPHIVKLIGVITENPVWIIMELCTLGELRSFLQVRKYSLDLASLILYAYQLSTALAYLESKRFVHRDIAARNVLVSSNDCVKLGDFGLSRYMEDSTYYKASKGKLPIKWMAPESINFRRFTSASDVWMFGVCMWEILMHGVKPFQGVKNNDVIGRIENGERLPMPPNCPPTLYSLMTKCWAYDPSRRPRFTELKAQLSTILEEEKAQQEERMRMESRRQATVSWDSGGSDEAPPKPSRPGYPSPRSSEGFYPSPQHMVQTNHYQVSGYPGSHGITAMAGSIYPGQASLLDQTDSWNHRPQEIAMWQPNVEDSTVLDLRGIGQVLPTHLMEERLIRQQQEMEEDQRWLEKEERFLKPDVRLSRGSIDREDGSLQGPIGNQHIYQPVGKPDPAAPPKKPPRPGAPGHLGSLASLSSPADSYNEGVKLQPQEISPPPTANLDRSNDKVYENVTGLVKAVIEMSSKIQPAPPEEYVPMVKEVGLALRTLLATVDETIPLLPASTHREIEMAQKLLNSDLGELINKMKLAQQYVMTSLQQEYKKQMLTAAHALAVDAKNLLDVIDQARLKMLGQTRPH
# [7] = molecular target: c-Jun N-terminal kinase, JNK (Homo sapiens) (UniProt P45983+P53779+P45984); assay: Inhibition of JNK in human HepG2 cells assessed as reduction in JNK phosphorylation by Westernblot analysis; type: cell-based; summary of the method: as §1
# HepG2 [8] = assay: Induction of cell cycle arrest in human HepG2 assessed as accumulation of cells at S phase at 3.78 uM incubated for 24 hrs by Flow cytometric analysis; type: functional
# HepG2 [9] = assay: Induction of cell cycle arrest in human HepG2 assessed as accumulation of cells at sub G1 phase at 3.78 uM incubated for 24 hrs by Flow cytometric analysis
# HepG2 [10] = assay: Induction of apoptosis in human HepG2 cells assessed as late apoptotic cells after 24 hrs by Annexin V/propidium iodide staining based assay (reference value: 0.09%); type: functional
# HepG2 [11] = assay: Induction of apoptosis in human HepG2 cells assessed as necrotic cells after 24 hrs by Annexin V/propidium iodide staining based assay (reference value: 0.79%); type: functional
# HepG2 [12] = assay: Induction of apoptosis in human HepG2 cells assessed as early apoptotic cells after 24 hrs by Annexin V/propidium iodide staining based assay (reference value: 0.33%); type: functional
Compound,IC50 (HepG2 [1]) [µM],inhibition [2],inhibition (Focal adhesion kinase 1 [3]),inhibition [4],IC50 (Focal adhesion kinase 1 [6]) [µM],inhibition [7],IC50 (Hep 3B2) [µM],inhibition (HepG2 [5]),Activity (HepG2 [8]) [%],Activity (HepG2 [9]) [%],Activity (HepG2 [10]) [%],Activity (HepG2 [11]) [%],Activity (HepG2 [12]) [%]
CCn1c(SCC(=O)Nc2ccc(C(=O)O)cc2)nnc1-c1ccncc1,41,–,–,–,–,–,17.9,–,–,–,–,–,–
Cn1c(SCC(=O)Nc2ccc(C(=O)O)cc2)nnc1-c1ccncc1,8.83,–,–,–,–,–,3.87,–,–,–,–,–,–

# These reach a lower IC50 (HepG2 [1]). Values come first.
IC50 (HepG2 [1]) [µM],inhibition [2],inhibition (Focal adhesion kinase 1 [3]),inhibition [4],IC50 (Focal adhesion kinase 1 [6]) [µM],inhibition [7],Compound,IC50 (Hep 3B2) [µM],inhibition (HepG2 [5]),Activity (HepG2 [8]) [%],Activity (HepG2 [9]) [%],Activity (HepG2 [10]) [%],Activity (HepG2 [11]) [%],Activity (HepG2 [12]) [%]
1.99,–,–,–,–,–,COc1cccc2c1C(=O)c1c(O)c3c(c(O)c1C2=O)C[C@@](O)(C(=O)CO)C[C@@H]3O[C@H]1C[C@H](N)[C@H](O)[C@H](C)O1 [DOXORUBICIN],7.21,–,–,–,–,–,–
4.72,Active,Active,Active,0.0364,Active,C=CCn1c(SCC(=O)Nc2ccc(C(=O)O)cc2)nnc1-c1ccncc1,2.88,Active,–,–,–,–,–
3.78,Active,Active,Active,0.0181,Active,O=C(CSc1nnc(-c2ccncc2)n1-c1ccccc1)Nc1ccc(C(=O)O)cc1,4.83,Active,54.11,41.61,23.71,12.59,5.31
